Experimental data reported in ChEMBL document CHEMBL3272281, “Synthesis and structure-activity relationship studies of cytotoxic epoxide derivatives of 7-oxabicyclo[2.2.1]heptane” (J Med Chem, 1977).
Converted amounts (≈) assume the structure as drawn. The source made the active and inactive calls.

Tests used:
Mus musculus [1] = experiment: Toxicity in BDF1 mouse allografted with mouse L1210 cells at 400 mg/kg; format: organism-based; design: dose 400 mg/kg; conditions: in vivo
Outline: (§1)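 Toxicity was recorded as lethality to BDF1 mice during the in vivo L1210 lymphoid leukemia screen. Compounds were given at 12.5, 50, 200 or 400 mg/kg.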

L1210 = experiment: Antitumor activity against mouse L1210 cells allografted in BDF1 mouse; format: functional
Mus musculus [2] = experiment: Toxicity in BDF1 mouse allografted with mouse L1210 cells at 200 mg/kg; format: organism-based; design: dose 200 mg/kg; conditions: in vivo; outline: as §1
[3] = Cytotoxicity against human 9KB cells; format: functional; conditions: read-out: ED50 (the source's name)
Outline: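 9KB cell culture assay run under the National Cancer Institute programme with compounds supplied in DMF solution. Values are ED50 in μg/ml, and ≤4 μg/ml is taken as the significance criterion.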

Mus musculus [4] = experiment: Toxicity in BDF1 mouse allografted with mouse L1210 cells at 12.5 mg/kg; format: organism-based; design: dose 12.5 mg/kg; conditions: in vivo; outline: as §1
Mus musculus [5] = experiment: Toxicity in BDF1 mouse allografted with mouse L1210 cells at 50 mg/kg; format: organism-based; design: dose 50 mg/kg; conditions: in vivo; outline: as §1

| Structure (SMILES) | Activity (Mus musculus [1]) | Activity (L1210) | Activity (Mus musculus [2]) | EC50 [3] [mg/L] | Activity (Mus musculus [4]) | Activity (Mus musculus [5]) |
| --- | --- | --- | --- | --- | --- | --- |
| C1=CCC2OC2C1 (stereo not given) | Toxic | inactive | Non-toxic | 130 (≈ 1350 µM) | – | – |
| C1OCC2OC12 (stereo not given) | Non-toxic | inactive | Non-toxic | 100 (≈ 1160 µM) | – | – |
| COC(=O)[C@@H]1[C@H]2C[C@@H]([C@@H]3O[C@H]23)[C@@H]1C(=O)OC | Non-toxic | inactive | Non-toxic | 100 (≈ 442 µM) | – | – |
| COC(=O)[C@@H]1[C@H](C(=O)OC)[C@@H]2C=C[C@@H]1O2 | Non-toxic | inactive | Non-toxic | 100 (≈ 471 µM) | – | – |
| COC(=O)[C@@H]1[C@H](C(=O)OC)[C@@H]2C=C[C@@H]1C2 | Non-toxic | inactive | Non-toxic | 100 (≈ 476 µM) | – | – |
| COC(=O)C1CC=CC(C)C1C(=O)OC (stereo not given) | Non-toxic | inactive | Non-toxic | 48 (≈ 226 µM) | – | – |
| COC(=O)C1CC2OC2C(C)C1C(=O)OC (stereo not given) | Non-toxic | inactive | Non-toxic | 100 (≈ 438 µM) | – | – |
| COC(=O)C1=C(C(=O)OC)[C@H]2O[C@H]1[C@@H]1O[C@@H]12 | Toxic | inactive | Toxic | 1.5 (≈ 6.63 µM) | Non-toxic | Toxic |
| COC(=O)C1=C(C(=O)OC)C2C=CC1C2 | Non-toxic | inactive | Non-toxic | 100 (≈ 480 µM) | – | – |
| C1CC2CC1C1OC21 (stereo not given) | Non-toxic | inactive | Non-toxic | 100 (≈ 908 µM) | – | – |
| COC(=O)C1=C(C(=O)OC)C2(C)C=CC1O2 (stereo not given) | Toxic | inactive | Toxic | 3 (≈ 13.4 µM) | Non-toxic | Toxic |
| COC(=O)C1=C(C(=O)OC)[C@H]2C[C@H]1[C@@H]1O[C@@H]12 | Toxic | inactive | Non-toxic | 22 (≈ 98.1 µM) | – | – |
| COC(=O)C1=C(C(=O)OC)C2CCC1O2 | Non-toxic | inactive | Non-toxic | 22 (≈ 104 µM) | – | – |
| COC(=O)C1=C(C(=O)OC)C2CCC1C2 | Non-toxic | inactive | Non-toxic | 100 (≈ 476 µM) | – | – |
| COC(=O)[C@@H]1[C@H]2O[C@@H]([C@H]3O[C@H]32)[C@@H]1C(=O)OC | Non-toxic | inactive | Non-toxic | 100 (≈ 438 µM) | – | – |
| COC(=O)C1=C(C(=O)OC)[C@@]2(C)O[C@H]1[C@@H]1O[C@@H]12 | Toxic | inactive | Toxic | 3 (≈ 12.5 µM) | Non-toxic | Toxic |
